From ChEMBL document CHEMBL4428065, “Fulvestrant-3 Boronic Acid (ZB716): An Orally Bioavailable Selective Estrogen Receptor Downregulator (SERD)” (J Med Chem, 2016)
Active and inactive are the calls of the source. No cut-off for these calls is given here.

Legend:
T47D [1] = experiment: Antiproliferative activity against human T47D cells after 5 days by coulter counter analysis; format: functional, cell-based; details: 120 h
Method in brief: (§1)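 Cells plated at 50000/well in 5% FBS phenol red-free DMEM; treated with six concentrations from 10−10 to 10−5 M for 5 days, DMSO vehicle controls. Viable cells counted by Coulter counter; survival ratio = treated/vehicle viable cells (control 100%). IC50 derived from dose–response curves. Cultures at 37 °C, 5% CO2.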

T47D [2] = experiment: Antiproliferative activity against human tamoxifen-resistant T47D cells over-expressing PKC-alpha after 5 days by coulter counter analysis; format: functional, cell-based; details: 120 h; method in brief: as §1
[3] = target: T1, Estrogen receptor (Homo sapiens) (UniProt P03372); experiment: Antiestrogenic activity at estrogen receptor in human T47D-KBluc cells assessed as inhibition of estradiol activity by luciferase reporter gene assay relative to estradiol control; format: cell-based
T1 sequence (whole entry): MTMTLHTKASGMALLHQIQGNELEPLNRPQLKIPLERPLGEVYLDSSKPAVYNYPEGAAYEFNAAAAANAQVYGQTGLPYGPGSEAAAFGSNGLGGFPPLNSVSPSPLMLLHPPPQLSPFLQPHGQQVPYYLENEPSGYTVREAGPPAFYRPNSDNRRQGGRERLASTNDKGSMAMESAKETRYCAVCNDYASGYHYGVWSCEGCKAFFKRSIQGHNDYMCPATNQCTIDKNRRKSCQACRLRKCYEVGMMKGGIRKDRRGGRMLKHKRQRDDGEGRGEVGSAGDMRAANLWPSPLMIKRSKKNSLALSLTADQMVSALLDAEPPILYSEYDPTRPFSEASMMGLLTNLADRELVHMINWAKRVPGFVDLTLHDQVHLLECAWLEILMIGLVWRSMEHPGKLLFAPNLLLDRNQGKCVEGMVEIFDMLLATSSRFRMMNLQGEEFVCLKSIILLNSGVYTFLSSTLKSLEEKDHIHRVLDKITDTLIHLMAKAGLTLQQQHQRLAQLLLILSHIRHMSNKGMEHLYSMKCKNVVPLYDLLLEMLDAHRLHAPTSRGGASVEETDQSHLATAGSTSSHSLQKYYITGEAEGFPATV
Method in brief: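 T47D-kb-Luc cells stably carry an ERE-driven firefly luciferase. Antagonism was read as inhibition of the signal induced by 0.01 nM estradiol, testing 0.1, 1 and 10 nM. Luminescence was normalized to the estradiol control, run in quadruplicate in at least three separate experiments, and given as mean ± SD.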

[4] = Cmax in C57BL/6 mouse at 8.3 mg/kg, sc by HPLC-MS/MS analysis; format: ADME, organism-based; set-up: dose 8.3 mg/kg, route subcutaneous; details: in vivo
MCF7 [5] = experiment: Antiproliferative activity against human tamoxifen-resistant MCF7 cells after 5 days by coulter counter analysis; format: functional, cell-based; details: MCF7, 120 h
Method in brief: (§2)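 Cells were plated at 50000/well in 5% FBS phenol red-free DMEM. The tamoxifen-resistant line came from prolonged 4-hydroxytamoxifen exposure of MCF-7. Cells were treated 5 days at six concentrations from 10−10 to 10−5 M, with DMSO vehicle. Viable cells were counted by Coulter counter, survival expressed relative to vehicle, and IC50 taken from dose-response curves.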

[6] = Half life in C57BL/6 mouse at 8.3 mg/kg, sc by HPLC-MS/MS analysis; format: ADME, organism-based; details: in vivo
MCF7 [7] = experiment: Antiproliferative activity against human MCF7 cells after 5 days by coulter counter analysis; format: functional, cell-based; details: MCF7, 120 h; method in brief: as §2
[8] = AUC in C57BL/6 mouse at 8.3 mg/kg, sc by HPLC-MS/MS analysis; format: ADME, organism-based; details: in vivo
[9] = target: T1, Estrogen receptor (Homo sapiens); experiment: (§3) Downregulation of ER-alpha expression in human T47D cells measured after 5 days by Western blot analysis; format: cell-based
[10] = target: T1, Estrogen receptor (Homo sapiens); experiment: (§4) Downregulation of ER-alpha expression in human tamoxifen-resistant T47D cells over-expressing PKC-alpha measured after 5 days by Western blot analysis; format: cell-based
[11] = AUC in C57BL/6 mouse at 8.3 mg/kg administered through oral gavage by HPLC-MS/MS analysis; format: ADME, organism-based; details: in vivo
Method in brief: (§5)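 Female C57BL/6 mice, n = 5, given a single 8.3 mg/kg oral gavage in PBS/ethanol. Orbital sinus blood was drawn into EDTA at 1, 3, 6, 24 and 48 h, with each group sampled once. Analysis by UPLC-MS/MS on a C18 column with a water/acetonitrile 0.05% formic acid gradient.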

[12] = target: T1, Estrogen receptor (Homo sapiens); experiment: Antagonistic activity at estrogen receptor in human MCF7 cells assessed as suppression of PGR expression 10^-8 to 10^-7 M measured after 48 hrs by real-time PCR analysis; format: cell-based
Method in brief: (§6)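 MCF-7 cells were seeded in DMEM with 5% FBS, then switched to phenol red-free DMEM with 5% charcoal-stripped FBS for 48 h. They were treated 48 h with vehicle, E2, or test compound + E2. Expression was measured by real-time PCR, with fold change calculated by 2^−ΔΔCt normalized to five reference genes (18S rRNA, HPRT1, RPL13A, GAPDH, ACTB).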

Estrogen receptor [13] = target: T2, Estrogen receptor (Homo sapiens, UniProt P03372); experiment: Displacement of fluoromone ligand from recombinant ER-alpha (unknown origin) by LanthaScreen TR-FRET assay
T2 sequence (P03372 whole entry): T1 sequence (whole entry)
Method in brief: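 Competitive TR-FRET binding with recombinant ERα, in which test compound displaces a fluormone tracer. Six to ten concentrations spanning the IC50 were tested in quadruplicate, and IC50 was taken from the competition curves.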

[14] = target: T1, Estrogen receptor (Homo sapiens); experiment: Antagonistic activity at estrogen receptor in human MCF7 cells assessed as suppression of EGR3 expression at 10^-8 to 10^-7 M measured after 48 hrs by real-time PCR analysis; format: cell-based; method in brief: as §6
[15] = target: T1, Estrogen receptor (Homo sapiens); experiment: Antagonistic activity at estrogen receptor in human MCF7 cells assessed as suppression of TFF1 expression 10^-8 to 10^-7 M measured after 48 hrs by real-time PCR analysis; format: cell-based; method in brief: as §6
[16] = target: T1, Estrogen receptor (Homo sapiens); experiment: Antagonistic activity at estrogen receptor in human MCF7 cells assessed as suppression of WISP1 expression 10^-8 to 10^-7 M measured after 48 hrs by real-time PCR analysis; format: cell-based; method in brief: as §6
[17] = target: T1, Estrogen receptor (Homo sapiens); experiment: Antagonistic activity at estrogen receptor in human MCF7 cells assessed as suppression of PDZK1 expression 10^-8 to 10^-7 M measured after 48 hrs by real-time PCR analysis; format: cell-based; method in brief: as §6
[18] = Half life in C57BL/6 mouse at 8.3 mg/kg administered through oral gavage by HPLC-MS/MS analysis; format: ADME, organism-based; details: in vivo; method in brief: as §5
[19] = Cmax in C57BL/6 mouse at 8.3 mg/kg administered through oral gavage by HPLC-MS/MS analysis; format: ADME, organism-based; set-up: dose 8.3 mg/kg, route oral; details: in vivo; method in brief: as §5
Estrogen receptor [20] = target: T2, Estrogen receptor; experiment: as §3; format: cell-based
Estrogen receptor [21] = target: T2, Estrogen receptor; experiment: as §4; format: cell-based

Structure (SMILES) | IC50 (T47D [1]) [nM] | IC50 (T47D [2]) [nM] | inhibition [3] | IC50 (MCF7 [5]) [nM] | IC50 (MCF7 [7]) [nM] | inhibition [9] | inhibition [10] | also measured
CC/C(=C(\c1ccc(O)cc1)c1ccc(OCCN(C)C)cc1)c1ccccc1 [AFIMOXIFENE] | 24 | 540 | – | – | – | – | – | –
C[C@]12CC[C@@H]3c4ccc(O)cc4C[C@@H](CCCCCCCCC[S+]([O-])CCCC(F)(F)C(F)(F)F)[C@H]3[C@@H]1CC[C@@H]2O (stereo not given in full) [FULVESTRANT] | 1.2 | 42 | Dose-dependent effect | 44 | 1.5 | Dose-dependent effect | Dose-dependent effect | Cmax [4]: 15.2 ng/mL; half-life [6]: 14 h; AUC [8]: 158 ng·h/mL
C[C@]12CC[C@@H]3c4ccc(B(O)O)cc4C[C@@H](CCCCCCCCC[S+]([O-])CCCC(F)(F)C(F)(F)F)[C@H]3[C@@H]1CC[C@@H]2O (stereo not given in full) [ZB-716] | 6.1 | 37 | Dose-dependent effect | 69 | 3.2 | Dose-dependent effect | Dose-dependent effect | AUC [11]: 2547.1 ng·h/mL; inhibition [12]: Active; IC50 (Estrogen receptor [13]): 4.1 nM; inhibition [14]: Active; inhibition [15]: Active; inhibition [16]: Active; inhibition [17]: Active; t1/2 [18]: 23.5 h; Cmax [19]: 169.8 ng/mL; IC50 (Estrogen receptor [20]): 7.8 nM; IC50 (Estrogen receptor [21]): 12.7 nM
